# Calls of active or inactive are those of the source. No cut-off for these calls is given here.
# Experiments:
# [1] = system: HeLa; assay: Cell cycle arrest at G2 phase in human HeLa cells assessed as delay in entry into mitosis at 2 uM treated 1 hr after double thymidine-synchrony release by MPM-2-based FACS analysis (reference value: 8 hrs); type: functional
# [2] = system: HeLa; assay: Cell cycle arrest at G2 phase in human HeLa cells assessed as time taken to reach peak mitosis at 2 uM treated at early S phase post thymidine-synchrony release by immunoblot method (reference value: 9-10 hrs); type: functional
# [3] = system: HeLa; assay: Cell cycle arrest in synchronized human HeLa cells assessed as re-joining to form single binuclear cells at 2 uM by time-lapse microscopy; type: functional, cell-based
# [4] = system: HeLa; assay: Induction of abberent mitosis in human HeLa cells expressing GFP-H2B assessed as low survivin staining cells at 2 uM by immunofluorescence method (reference value: 9%); type: functional
# [5] = system: HeLa; assay: Cell cycle arrest at G2 phase in human HeLa cells at 2 uM treated 8 hr and measured 12 hr post-synchrony release using Propidium iodide staining by FACS analysis in presence of ATM/ATR signaling inhibitor caffiene; type: functional, cell-based
# [6] = Cell cycle arrest in human SK-MEL-13 cells assessed as accumulation at G2/M phase at 2 uM treated 1 hr and measured 8 hr post double hydroxyurea-synchrony release using propidium iodide staining by FACS analysis (reference value: 16 %); type: functional, cell-based
# Summary of the method: (§1)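 SK-Mel-13 cells synchronized with 2 mM hydroxyurea, then treated with 2 μM CDK4 inhibitor or left untreated 1 h after release. Harvested at indicated times post-release, ethanol-fixed, propidium iodide/RNase stained, and DNA content read by FACS. Proportions of G1, S and G2/M cells derived with ModFit.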
# [7] = system: HeLa; assay: Cell cycle arrest at G2 phase in human HeLa cells assessed as effect on cyclin A accumulation at 2 uM treated at early S phase measured after 6-14 hr post thymidine-synchrony release by immunoblot method; type: functional, cell-based
# [8] = system: RKO; assay: Antiproliferative activity against human RKO cells assessed as inhibition of S phase after 48 hrs by MTT assay; type: functional, cell-based
# Summary of the method: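 Cells grown in DMEM with 3 mM HEPES and 10% Serum Supreme at 37 °C, 5% CO2. Proliferation read by MTT assay 48 h after drug addition; IC50 given as mean of two separate determinations, each in duplicate.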
# [9] = system: HeLa; assay: Cell cycle arrest in human HeLa cells assessed as accumulation at G2/M phase at 2 uM treated 4 hr and measured 8 hr post double thymidine-synchrony release using propidium iodide staining by FACS analysis (reference value: 86 %); type: functional
# Summary of the method: (§2)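 Cells harvested at set times post-release, fixed in 70% ethanol, stained with 5 μg/ml propidium iodide plus 0.5 mg/ml RNase A, and analysed by flow cytometry. Cell-cycle phase fractions calculated by ModFit.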
# [10] = system: SW480; assay: Toxicity in human SW480 cells at IC50 after 3 days by MTT assay; type: cell-based; details: sw480, 72 h
# [11] = system: HeLa; assay: Cell cycle arrest at G2 phase in human HeLa cells at 2 uM treated 8 hr and measured 12 hr post-synchrony release using Propidium iodide staining by FACS analysis; type: functional, cell-based
# [12] = system: HeLa; assay: Cell cycle arrest in synchronized human HeLa cells assessed as inhibition of cytokinesis at 2 uM by time-lapse microscopy; type: functional
# [13] = system: A2058; assay: Cell cycle arrest in human A2058 cells assessed as accumulation at G1 phase at 2 uM treated 1 hr and measured 10 hr post double hydroxyurea-synchrony release using propidium iodide staining by FACS analysis; type: functional
# [14] = system: A2058; assay: Cell cycle arrest in human A2058 cells assessed as accumulation at G1 phase at 2 uM treated 1 hr and measured 12 hr post double hydroxyurea-synchrony release using propidium iodide staining by FACS analysis (reference value: 14 %); type: functional
# [15] = system: HeLa; assay: Cell cycle arrest in human HeLa cells assessed as time delay in progression through mitosis at 2 uM treated 2 hr post double thymidine-synchrony release using propidium iodide staining by FACS analysis; type: functional; summary of the method: as §2
# [16] = system: HeLa; assay: Cell cycle arrest in Rb-deficient human HeLa cells assessed as accumulation at sub-diploid phase at 2 uM after 24 hrs by FACS analysis; type: functional
# Summary of the method: (§3)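 Ethanol-fixed cells stained with propidium iodide/RNase A, DNA content read by FACS, phase and sub-diploid fractions calculated with ModFit.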
# [17] = system: HeLa; assay: Cell cycle arrest in human HeLa cells assessed as accumulation at G1 phase at 2 uM treated 4 hr and measured 12 hr post double thymidine-synchrony release using propidium iodide staining by FACS analysis (reference value: 81 %); type: functional
# [18] = Cell cycle arrest in human SK-MEL-13 cells assessed as accumulation at G1 phase at 2 uM treated 1 hr and measured 12 hr post double hydroxyurea-synchrony release using propidium iodide staining by FACS analysis (reference value: 40 %); type: functional, cell-based; summary of the method: as §1
# [19] = Cell cycle arrest in Rb-competent human SK-MEL-13 cells assessed as accumulation at sub-diploid phase at 2 uM after 24 hrs by FACS analysis; type: functional; summary of the method: as §3
# [20] = Inhibition of AKT using fluorescent substrate by IMAP assay
# Summary of the method: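 Run in-house using IMAP: phosphorylated fluorescent peptide substrate binds preferentially to immobilized metal beads, which quantifies kinase activity. ATP at 3× the Km of each enzyme.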
# [21] = system: HeLa; assay: Cell cycle arrest in human HeLa cells assessed as accumulation at G2/M phase at 2 uM treated 2 hr and measured 12 hr post double thymidine-synchrony release using propidium iodide staining by FACS analysis (reference value: 17 %); type: functional; summary of the method: as §2
# [22] = Cell cycle arrest in human SK-MEL-13 cells assessed as accumulation at S phase at 2 uM treated 1 hr and measured 12 hr post double hydroxyurea-synchrony release using propidium iodide staining by FACS analysis (reference value: 10 %); type: functional, cell-based; summary of the method: as §1
# [23] = system: HeLa; assay: Cell cycle arrest in Rb-deficient human HeLa cells assessed as accumulation at S phase at 2 uM after 24 hrs by FACS analysis; type: functional; summary of the method: as §3
# [24] = system: HeLa; assay: Cell cycle arrest in human HeLa cells assessed as accumulation at G2/M phase at 2 uM treated 6 hr and measured 8 hr post double thymidine-synchrony release using propidium iodide staining by FACS analysis (reference value: 86 %); type: functional; summary of the method: as §2
# [25] = system: SW480; assay: Toxicity in human SW480 cells at 8 uM by MTT assay; type: cell-based; details: sw480, 8 µM
# [26] = system: MDA-MB-453; assay: Toxicity in human MDA-MB-453 cells at 8 uM by MTT assay; type: cell-based; details: mda-mb-453, 8 µM
# [27] = system: HeLa; assay: Cell cycle arrest in human HeLa cells assessed as accumulation at G1 phase at 2 uM treated 6 hr and measured 12 hr post double thymidine-synchrony release using propidium iodide staining by FACS analysis (reference value: 81 %); type: functional
# [28] = system: NCI-H460; assay: Toxicity in human H460a cells at 8 uM by MTT assay; type: cell-based; details: nci-h460, 8 µM
# [29] = system: HeLa; assay: Induction of abberent mitosis in human HeLa cells expressing GFP-H2B assessed as normal survivin staining cells at 2 uM by immunofluorescence method (reference value: 7%); type: functional
SMILES,Time [1],Time [2],Activity [3],Activity [4],Activity [5],Activity [6],Activity [7],IC50 [8],Activity [9],Activity [10],Activity [11],inhibition at 2 µM [12],Activity [13],Activity [14],Time [15],Activity [16],Activity [17],Activity [18],Activity [19],IC50 [20],other results
COc1cccc(C(=O)c2sc(Nc3ccc(N4CCN(C(C)C)CC4)cc3)nc2N)c1,12 h,12 h,Active,18%,Active,70%,inactive,540 nM,91%,Toxic,Active,20%,7%,0%,4 h,10%,36%,13%,9%,> 200000 nM,Activity [21]: 88%; Activity [22]: 10%; Activity [23]: 27%; Activity [24]: 88%; Activity [25]: Toxic; Activity [26]: Toxic; Activity [27]: 73%; Activity [28]: Toxic; Activity [29]: 23%
CN1CCN(c2ccc(Nc3nc(N)c(C(=O)c4ccc5c(c4)OCCO5)s3)cc2)CC1,12 h,12 h,Active,18%,Active,70%,inactive,1600 nM,91%,Toxic,Active,20%,7%,0%,4 h,10%,36%,13%,9%,> 200000 nM,Activity [21]: 88%; Activity [22]: 10%; Activity [23]: 27%; Activity [24]: 88%; Activity [25]: Toxic; Activity [26]: Toxic; Activity [27]: 73%; Activity [28]: Toxic; Activity [29]: 23%

# — ChEMBL document CHEMBL1955770, “Inhibition of S/G2 phase CDK4 reduces mitotic fidelity” (J Biol Chem, 2006)
